System: HIV-1 Gag-Pol/Gag (frameshifting)
Assay: Western blot of virion proteins, ratio p160 to p24+p55
Format: cell-based
Conditions: protease inhibitor control
Summary of the method: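 Virions came from HEK293T producer cells transfected with an NL4-3 proviral vector (nef replaced by GFP, env deleted) plus VSV-G plasmid at 1:0.5. Test compound added 4 h post-transfection, media harvested at 24 h and 0.45-μm filtered. Virion proteins run on SDS-PAGE and blotted with anti-p24 to detect p24, p55 and p160. p160/(p24+p55) ratio taken by scanning densitometry. Indinavir served as protease-inhibitor control.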

SMILES: CC(C)(C)NC(=O)[C@@H]1CN(Cc2cccnc2)CCN1C[C@@H](O)C[C@@H](Cc1ccccc1)C(=O)N[C@H]1c2ccccc2C[C@H]1O [Indinavir, indinavir]
- effect on p160 on virion blot (in words): No buildup of p160 was observed
